Measured values as given in ChEMBL document CHEMBL5506013, “Mitochondria-Selective Dicationic Small-Molecule Ligand Targeting G-Quadruplex Structures for Human Colorectal Cancer Therapy” (J Med Chem, 2024).
Activity calls are given as the source filed them. The calls are words filed in the database; no cut-off is given here.

Key:
[1] = tested on: Quadruplex DNA; assay: Binding affinity to mito 78 G4 DNA (unknown origin) assessed as increase in fluorescence intensity by fluorescence spectrophotometric analysis; format: nucleic-acid assay
Summary of the method: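 Fluorescence titration in buffer. Ligand at 5 uM mixed with 20 uM pre-annealed DNA (95 °C for 10 min, slow cooling). Emission collected at 550-800 nm and monitored at 650 nm. Result reported as fold enhancement F/F0 over ligand alone.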

[2] = Drug localization in human HCT-116 cells overexpressing […] by measuring red foci at 4 uM incubated for 1 hr by hoechst33342 staining based analysis; format: ADME, cell-based; conditions: hct-116, 1 h
[3] = tested on: Quadruplex DNA; assay: Binding affinity to mito 0.5-15 G4 DNA (unknown origin) assessed as increase in fluorescence intensity by fluorescence spectrophotometric analysis; format: nucleic-acid assay
Summary of the method: (§1)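 Oligonucleotides were pre-annealed at 95 °C for 10 min, then cooled slowly. Ligand (5 uM) was mixed with 20 uM DNA in buffer. Emission was collected over 550–800 nm, and enhancement was taken at 650 nm as F/F0.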

[4] = tested on: HCT-116; assay: Induction of DNA damage in human HCT-116 assessed as increase in tail length at upto 4 uM incubated for 72 hrs in presence of MitoTEMPO by comet assay; format: functional, cell-based
[5] = Toxicity in BALB/c nude mouse assessed as change in red blood cell count at 5 mg/kg, iv administered every two days for 16 days; format: organism-based; conditions: in vivo, 384 h, time 16 day
Summary of the method: (§2)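 HCT116 xenograft-bearing male Balb/c nude mice (6/group) dosed iv at 5 mg/kg every two days or with PBS. Whole blood collected at sacrifice on day 16 for hematology parameters.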

[6] = tested on: HFF-1; assay: Induction of morphological changes in human HFF-1 cells at 4 uM by microscopy based analysis; format: functional, cell-based
Summary of the method: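 HCT116 and HFF1 cells treated with ligand at 4 uM alongside untreated controls. Morphology examined by microscopy at 100x.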

[7] = biological target: Quadruplex DNA; assay: Binding affinity to mito 81 G4 DNA (unknown origin) assessed as dissociation constant measured upto 150 secs by isothermal titration calorimetry assay; format: nucleic-acid assay
[8] = Drug localization in mitochondria of human HCT-116 cells at upto 4 uM incubated for 1 hrs by mito-tracker deep red staining based live cell imaging analysis; format: ADME; conditions: hct-116, 1 h
[9] = Antiproliferative activity against human BJ cells measured after 48 hrs by MTT assay; format: toxicity, cell-based; conditions: BJ cells
Summary of the method: (§3)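 Cells exposed to the ligands for 48 h. Viability was read by MTT, and the IC50 was derived from the response.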

[10] = biological target: Quadruplex DNA; assay: Binding affinity to mito 55 G4 DNA (unknown origin) assessed as dissociation constant measured upto 450 secs by surface plasmon resonance assay; format: nucleic-acid assay
Summary of the method: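 Surface plasmon resonance in buffer at 25 °C. Four G4-mtDNAs (Mito 78, Mito 55, Mito 29, Mito 0.5-16) and the hairpin HP19 served as substrates. Kd was derived from the sensorgrams.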

[11] = Drug localization in nucleus of human HCT-116 cells at upto 4 uM incubated for 1 hrs by hoechst33342 staining based live cell imaging analysis; format: ADME, subcellular; conditions: hct-116, 1 h
[12] = tested on: Quadruplex DNA; assay: Binding affinity to Mut 55 G4 DNA (unknown origin) assessed as increase in fluorescence intensity by fluorescence spectrophotometric analysis; format: nucleic-acid assay; summary of the method: as §1
[13] = tested on: HCT-116; assay: Induction of ROS production in human HCT-116 cells assessed as upregulation of ROS level at upto 4 uM measured after 48 hrs in presence of MitoTEMPO by mito-sox staining based analysis; format: functional, cell-based
[14] = tested on: Quadruplex DNA; assay: Binding affinity to Mut 78 G4 DNA (unknown origin) assessed as increase in fluorescence intensity by fluorescence spectrophotometric analysis; format: nucleic-acid assay; summary of the method: as §1
[15] = tested on: HCT-116; assay: Induction of DNA damage in human HCT-116 assessed as increase in tail length at upto 4 uM incubated for 72 hrs by comet assay; format: functional, cell-based
Summary of the method: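 HCT116 cells exposed to ligand at 0-4 uM for 72 h. DNA damage assessed by comet assay with DAPI staining (excitation 405 nm), imaged at 200x, tail length measured.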

[16] = tested on: HCT-116; assay: Downregulation of ND4L mRNA level in human HCT-116 cells at 0 to 4 uM measured after 48 hrs by qRT-PCR analysis; format: functional, cell-based; conditions: dose 0-4 µM
[17] = Toxicity in BALB/c nude mouse assessed as change in mean red blood cell hemoglobin content at 5 mg/kg, iv administered every two days for 16 days; format: organism-based; conditions: in vivo, 384 h, time 16 day; summary of the method: as §2
[18] = tested on: HCT-116; assay: Induction of mitochondrial dysfunction in human HCT-116 cells assessed as decrease in extracellular acidification rate at upto 4 uM incubated for 3 hrs by Seahorse XFe24 analyzer; format: functional, cell-based
Summary of the method: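 Seahorse Mito-stress and glycolysis stress tests on HCT116 cells treated with ligand for 3 h. Oxygen consumption rate and extracellular acidification rate recorded.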

[19] = tested on: DNA; assay: Binding affinity to HP19 DNA (non-G4 DNA) (unknown origin) assessed as change in melting temperature at 5 uM by circular dichroism spectroscopic analysis; format: nucleic-acid assay
[20] = tested on: Quadruplex DNA; assay: Binding affinity to Mito 29 G4 DNA (unknown origin) assessed as change in melting temperature at 5 uM by circular dichroism spectroscopic analysis; format: nucleic-acid assay
[21] = biological target: Quadruplex DNA; assay: Binding affinity to mito 0.5-16 G4 DNA (unknown origin) assessed as dissociation constant measured upto 150 secs by isothermal titration calorimetry assay; format: nucleic-acid assay
[22] = tested on: HCT-116; assay: Upregulation of cleaved caspase-3 level in human HCT-116 cells at upto 4 uM measured after 72 hrs by Western blot analysis; format: functional, cell-based
Summary of the method: (§4)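 HCT116 cells treated with ligand at 0-4 uM for 72 h. Lysates immunoblotted for Lamin B1, p53, p21, p16, gamma-H2A.x, caspase-3 and cleaved caspase-3, with beta-actin as loading control.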

[23] = tested on: HCT-116; assay: Upregulation of p16 level in human HCT-116 cells at upto 4 uM measured after 72 hrs by Western blot analysis; format: functional, cell-based; summary of the method: as §4
[24] = tested on: Quadruplex DNA; assay: Binding affinity to Mito 81 G4 DNA (unknown origin) assessed as increase in CD signal at 5 uM at 265 nM by circular dichroism spectroscopic analysis; format: nucleic-acid assay
[25] = Toxicity in BALB/c nude mouse assessed as change in platelet count at 5 mg/kg, iv administered every two days for 16 days; format: organism-based; conditions: in vivo, 384 h, time 16 day; summary of the method: as §2
[26] = tested on: HCT-116; assay: Downregulation of ND1 gene expression in human HCT-116 cells at 0 to 4 uM measured after 48 hrs by q-PCR analysis; format: functional, cell-based; conditions: dose 0-4 µM
[27] = tested on: HCT-116; assay: Downregulation of ATP6 protein level in human HCT-116 cells at upto 4 uM incubated for 48 hrs by Western blot analysis; format: functional, cell-based
[28] = Toxicity in BALB/c nude mouse assessed as effect on lung at 5 mg/kg, iv measured after 16 hrs post injection by H and E staining based analysis; format: organism-based; conditions: in vivo
[29] = tested on: HCT-116; assay: Downregulation of COX1 protein level in human HCT-116 cells at upto 4 uM incubated for 48 hrs by Western blot analysis; format: functional, cell-based
[30] = Drug localization in nucleus of living human HCT-116 cells assessed as colocalization at 4 uM incubated for 1 hr by Hoechst33342 staining based analysis; format: ADME, subcellular; conditions: hct-116, 1 h
[31] = tested on: DNA; assay: Binding affinity to HP19 DNA (non-G4 DNA) (unknown origin) assessed as increase in CD signal at 5 uM by circular dichroism spectroscopic analysis; format: nucleic-acid assay
[32] = Toxicity in BALB/c nude mouse assessed as change in hemoglobin level at 5 mg/kg, iv administered every two days for 16 days; format: organism-based; conditions: in vivo, 384 h, time 16 day; summary of the method: as §2
[33] = Antiproliferative activity against human HFF-1 cells measured after 48 hrs by MTT assay; format: toxicity, cell-based; conditions: HFF-1 cells; summary of the method: as §3

Activity [1]: Active
Drug uptake [2]: Active
Activity [3]: Active
Kd [7]: 60 nM
Drug uptake [8]: Active
Kd [10]: 170 nM
Drug uptake [11]: Not Active
Activity [12]: inactive
Activity [14]: inactive
ΔTm [19]: 0.5 °C
ΔTm [20]: 3.6 °C
Kd [21]: 60 nM
Activity [24]: Active
Drug uptake [30]: Not Active
Activity [31]: inactive
Compound: C(=C\c1ccc2ccccc2[n+]1CCCCCCCC[n+]1c(/C=C/c2ccc(N3CCCCC3)cc2)ccc2ccccc21)/c1ccc(N2CCCCC2)cc1.[I-].[I-]
Activity [4]: inactive
Activity [5]: Non-Toxic
Activity [6]: Active
IC50 at 48 h [9]: > 40000 nM
Activity [13]: inactive
Activity [15]: Active
Activity [16]: Active
Activity [17]: Non-Toxic
Activity [18]: Active
Activity [22]: Active
Activity [23]: Active
Activity [25]: Non-Toxic
Activity [26]: Active
Activity [27]: Active
Activity [28]: Non-Toxic
Activity [29]: Active
Activity [32]: Non-Toxic
IC50 at 48 h [33]: 32700 nM
